Experimental data: the EternaBench riboswitch data

Tested on: MS2 coat protein
Experiment: apparent Kd, MS2 coat protein; higher = weaker binding; RNA-MaP array; FMN 200 µM where present
Procedure, shortened: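 Two titrations, one without ligand and one with constant ligand, were run with SNAP-549-labelled MS2 coat protein from 0.7 or 1.5 nM, doubling to 3 µM. The targets were designs transcribed by stalled E. coli RNA polymerase on Illumina sequencing-chip clusters, in 100 mM Tris-HCl pH 7.5, 80 mM KCl, 4 mM MgCl2, BSA, DTT, yeast tRNA and Tween-20. The apparent Kd is the median of filtered per-cluster binding-curve fits, with green signal normalised to red-channel RNA signal and control-cluster median Fmax.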

[1] = designed as: OFF switch for flavin mononucleotide, no ligand
[2] = ligand present: flavin mononucleotide, designed as: OFF switch for flavin mononucleotide
[3] = designed as: ON switch for flavin mononucleotide, no ligand
[4] = ligand present: flavin mononucleotide, designed as: ON switch for flavin mononucleotide

| Sequence | apparent Kd [1] | apparent Kd [2] | apparent Kd [3] | apparent Kd [4] |
| --- | --- | --- | --- | --- |
| UGAUCUAUGUAGAAGGCCCAUAUCUGUAUUUAGGGAGGAUAUACAUGAGGAUCACCCAUGUGUAGAGCUGGUGGACUGGUCAGC | 87.8 nM | 183 nM | – | – |
| CUCCUACAUGAGGAUCACCCAUGUCAGGAUAUCUCAGUGGCGCCUAAAUGUGCCACCCAGAGAAGGGACGUGCA | 11.6 nM | 15.3 nM | – | – |
| CAUGACAAAGGAUAUACAUGAGGAUCACCCAUGUGGUCAUGGAAGUACGUGUUCUCACGUAGAAGGUUGCAGGG | 12.8 nM | 24.9 nM | – | – |
| UUUUACGCAGGAUAUACAUUUUUUUUAUUAUCCUCAUUAUUACAUGAGGAUCACCCAUGUAGAAGGGCGAUUUU | 75.7 nM | 99.7 nM | – | – |
| CUUUUGUGAGGAUAUUAGUAGUAAAUAUAUAAAAUUACUACUGAGAAGGCACAUGAGGAUCACCCAUGUUCCUC | 31.5 nM | 194 nM | – | – |
| AGAAAACAUGAGGAUCACCCAUGUGAGGAUAUCGAUGUCCAAGGCCGGGUGCGGGACUCGAGAAGGCACUUGGA | 76.9 nM | 32.3 nM | – | – |
| GCUGCGUAUGCAGGAUAUACAUGAGGAUCACCCAUGUAACUCGAACUCUAAGCGGGUGCGCGCAUGUAGAAGGGCAGGCGAGCC | 35.5 nM | 51.2 nM | – | – |
| GGUUGGCGAGGAUAUACAUGAGGAUCACCCAUGUGGUCCUAAAAAAAAAUAAACCUUUGUAGAAGGCGCGGGUC | 258 nM | 290 nM | – | – |
| ACGCAGCUGGGUGAGGAUAUCGGUGGUACUACAUGAGGAUCACCCAUGUCCGAAGCUCGGACCUCCGAGAAGGCGCCCGGCUGCG | – | – | 284 nM | 31.4 nM |
| UGCGGAAGAGGAUAUACGUAGAAAUAGAUUCAUGUAAAACUACAUGAGGAUCACCCAUGUAGAAGGCUUUCGCU | 24.8 nM | 232 nM | – | – |
| CGCAAACUUGGGUUUAAUGGUGCAUAGGAUAUGCUUGUACAUGAGGAUCACCCAUGUACUAUUGUGCAGAAGGGUGCAUUUGCG | – | – | 7.97 nM | 5.77 nM |
| GGAUGACAAAGUCAUCCAAUACGAACAUGAGGAUCACCCAUGUAGGAUAUGCUACUCAAAGAGUAGCAGAAGGACAUGUGCCUU | 33.8 nM | 252 nM | – | – |
| GGUGGACAUGAGGAUCACCCAUGUGAGGAUAUCGGCUGGCUAGUGGCGGCUGGCUUCUCGAGAAGGCGCAUAGU | 49.7 nM | 72.5 nM | – | – |
| AACGAGCAGUAGAAGGCAUGUCUACGGACAUGAGGAUCACCCAUGUUGUGACUCCGAAAGGAGCGUGAGGAUAUACUGCUCAAA | – | – | 91.9 nM | 14.3 nM |
| UGAUAGGACAGAGGAUAUACGGAUAGGAUCUACUAUCUUCUUCAAAUAACAUGAGGAUCACCCAUGUAGAAGGCUGUCCUAUCU | 15 nM | 33 nM | – | – |
| CUGUUAUAGGUCCAGAAUUACAACAUGAGGAUCACCCAUGUGCAGGAUAUCGGGUUGAUAGGCGCCGAGAAGGGCAUAGUCACG | 64.5 nM | 106 nM | – | – |
| AAGCAAGCAGGGAUGCUUCGUAGGGAGGAUAUCUGACUGGGCGGACAUGAGGAUCACCCAUGUACAGAGAAGGCCCAAAACAAC | 376 nM | 61.6 nM | – | – |
| CGCUUUGUACAUGAGGAUCACCCAUGUUAAUAUGUGGUAGUCAGAAGGCAUUGUUUGAGAUAUUAUGAGGAUAUGAUUAGUCUG | – | – | 73.2 nM | 43.6 nM |
| CGGCGCUGUCGAGAGGAUAUGCGGUGAUGGACAUGAGGAUCACCCAUGUUAGCGAUAGCAUCACGGUAGAAGGCUCUACGGCUUG | – | – | 46.3 nM | 15.5 nM |
| UGAUCGAGAGAUCUUAGAUUCUGGUAGGAUAUACAUUAUGUAUUAUAUACAUGAGGAUCACCCAUGUAGAAGGACUAGAGUCUA | 6.7 nM | 11.8 nM | – | – |
| AAAAAACAUGAGGAUCACCCAUGUCAGGAUAUGAAAAAAAAAAAAAAAAAAAAAAAAAUCAGAAGGGACAAAAA | 66.4 nM | 36.1 nM | – | – |
| ACGAAGAUACAGAAGGGUAAAUUAGUUAAUUAUAAUUUGGUUAUGCACUACAGGAUAUGUUAUACAUGAGGAUCACCCAUGUUC | – | – | 18.2 nM | 13.7 nM |
| AGACGGAGCAGAGGAUAUACAUGAGGAUCACCCAUGUAAGAUCUCCAGGAAACUGGAGAUCAAAUGUAGAAGGCUGCUCCGUCA | 17.8 nM | 55.8 nM | – | – |
| UGGUACUAGGGAGGAUAUGGGAAGAUACAUGAGGAUCACCCAUGUUUAAGAAUGCCGAGAGGCAACUAGAAGGCCCUAGUACUU | – | – | 448 nM | 20.2 nM |

| Sequence | apparent Kd [1] | apparent Kd [2] | apparent Kd [3] | apparent Kd [4] |
| --- | --- | --- | --- | --- |
| ACAUGAGGAUCACCCAUGUAGAAUGAAGAAGGUACUAUAUAGAUAUACACCCUAUGUCUAUAUAGUAAGGAUAUUCUAAUAAUU | – | – | 6.45 nM | 6.35 nM |
| AUGGGUUAAGGAGGAUAUAGAGGGAGAAGUAAACAUGAGGAUCACCCAUGUAUUUAAUUAGUUUACUAGAAGGCUUGUGAUUGU | – | – | 33.6 nM | 41.5 nM |
| AAACACGGACAUGAGGAUCACCCAUGUGGCGAAAGCCUUGGAAGAAGGCCGUAUGCAAAGCAUACGGAGGAUAUUCAUACCGUG | – | – | 15.6 nM | 5.85 nM |
| UGGUACAUCGGAGGAUAUCAUGUAUAUACAUGAGGAUCACCCAUGUCGAUGGAGACAUCGGAGAUUGAGAAGGCCGAUGUACCU | – | – | 799 nM | 33.3 nM |
| GUUCCACAUGAGGAUCACCCAUGUGAGGAUAUGGAUUCGCUGGCCGUAGCCAGUGGAUCCAGAAGGCGCAUGAU | 39.9 nM | 153 nM | – | – |
| ACAUAGUUAGGAUAUGCUGCUCGUCACUUGCGUGAUGAGUAGCAGAAGGAACAUGAGGAUCACCCAUGUAAAAA | 28.3 nM | 25.5 nM | – | – |
| AUCAGCUUGUCAGGAUAUGCGUGUCAACGAAAGUUGACAAUCUUAAUAACAUGAGGAUCACCCAUGUAGAAGGGACGAGCUGAU | 17.1 nM | 17.9 nM | – | – |
| GCGUAACAUGAGGAUCACCCAUGUGCCCGAGAAUUCGGGCCGAGAAGGGUGACCGGACGUAUGGCACAGGAUAUCGACGUUUUG | – | – | 33.6 nM | 48.4 nM |
| GUAGCAUACCGAGGAUAUUCAACCGGAAACGGAACAUGAGGAUCACCCAUGUGGCGAAAGCCUUGGGAGAAGGCGGAAUGCUAC | – | – | 77.5 nM | 20.6 nM |
| AGCUGGUGACAGCAAGAAAUUUCACAUGAGGAUCACCCAUGUAGAAGGCUGUACGGUUACCGUACAGAGGAUAUACAUAGAAAG | 22.4 nM | 30.5 nM | – | – |
| GUUAACACAUGAGGAUAUGCUCGCAUUUCAAGAGCAGAAGGUAUGUCUAUAGACAUGAGGAUCACCCAUGUAUUUAUCAUUGAA | – | – | 274 nM | 52.6 nM |
| UGUUAAUAUCGAGGAUAUGUCUAGACACAUGAGGAUCACCCAUGUAUGUGUAUAGAAGGCGAUAUUAACAGCAUGUUACAUGCC | – | – | 37.1 nM | 17.7 nM |
| CACAGGGAUUCAGGAUAUAUUAGCCGAGGCCGCGUAGAAGGGAAAUCCUGACAUGAGGAUCACCCAUGUUAACCCACUUUUCAU | – | – | 28.1 nM | 28.4 nM |
| GUUCUUCCUGUGAGGAUAUCCAUGUGUCGGUUUGUGGAGAAGGUACAUGAGGAUCACCCAUGUCACCCGCGUUA | 14.7 nM | 17.7 nM | – | – |
| UUAAAUCAUGUAGGAUAUGCAUGGCGAAGCUACGCAGAAGGACAUGAGGAUCACCCAUGUUAUAGCGACCCAGUUCGGUUGCAA | 94.3 nM | 230 nM | – | – |
| UGAUACUAAGAGAAGGUACAAACUACAUAUUACAUACAUGAGGAUCACCCAUGUUGGUGAAUAAGUAAGGAUAUUUUACUAUAU | 15.4 nM | 12.4 nM | – | – |
| AUUUCGUUAGCAGGAUAUGGACAGGCCUGUCCGUAUUGAGACAGUAACAUGAGGAUCACCCAUGUCCAGAAGGGCUCGAAGUAU | 30.2 nM | 43.9 nM | – | – |
| AUUUUAAUGUCAGGAUAUAUUAGUUUAUAUAUAGUAGAAGGGAUAAUUAUACUCAUGUACAUGAGGAUCACCCAUGUUAAAUAA | – | – | 216 nM | 79.1 nM |
| AUAACGUCAGGAUAUUUCCAGAGGGUCAUAGGACCCAUUGGAAAGAAGGGACAUGAGGAUCACCCAUGUCGGUG | 136 nM | 391 nM | – | – |
| GCUUGUGAAGGAUAUACUGGCGGCGUGCGCUCGGCGCGCGCACAUGAGGAUCACCCAUGUAGAAGGUCAGGCGU | 13.8 nM | 12.5 nM | – | – |
| CAAAGACAAGCAGGAUAUCACAUGAGGAUCACCCAUGUCGGGAUCACCUGAGAGUGUUUAUUAAGUGAGAAGGGCUAGAUCACC | 17.6 nM | 31.2 nM | – | – |
| UCGGCCCAAGCACAUGAGGAUCACCCAUGUACCACGGCCACCAGAAGGGCAGGGAAGAGGGAUCUGCAGGAUAUGGGCACUAGC | – | – | 14.4 nM | 9.6 nM |
| ACUGACAUGAGGAUCACCCAUGUCUUGGAUAGGCCAAAUUCACAGGAUAUGCAUGAGGACAGCGUGCAGAAGGGUGAUGCAAUG | – | – | 54.6 nM | 25.5 nM |
| UACUCGUGUGAGAAGGGACGUAUCUCCAUGAGGGCAGGGCUAUUAGAGAAGUCAGGAUAUCACAUGAGGAUCACCCAUGUGACG | 8.26 nM | 10.8 nM | – | – |
